Some results are limits rather than exact numbers.

The term inhibition denotes the change of the read-out against control, counted positive when it falls. By inhibition in vivo is commonly meant the percentage by which the read-out fell short of the control.

The target in series [1] is C-X-C chemokine receptor type 4 (Homo sapiens) (UniProt P61073). Briefly: Inhibition of biotinylated TN14003 binding to CXCR4 in human MDA-MB-231 cells preincubated for 10 mins followed by biotinylated-TN14003 addition measured after 30 mins by streptavidin-rhodamine staining based fluorescence microscopic analysis. The format is cell-based. Summed up:
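MDA-MB-231 cells (CXCR4-overexpressing) exposed to compound at 1, 10, 100 and 1000 nM for 10 min at room temperature. Cells fixed in chilled 4% paraformaldehyde, rehydrated in PBS, then stained with 0.05 µg/mL biotinylated TN14003 for 30 min at room temperature, washed three times in PBS, and stained with streptavidin-rhodamine (1:150) for 30 min. Read by fluorescence microscopy. EC taken as the lowest concentration, by order of magnitude, giving a significant drop in fluorescence versus control.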

For series [2] the target is unchanged. As to the kind of experiment: Inhibition of CXCR4-mediated chemotaxis in human MDA-MB-231 cells assessed as reduction in CXCL12alpha-induced cell invasion at 100 nM incubated for 22 hrs by hematoxylin/eosin dye-based matrigel assay relative to control. In short, it runs like this:
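Run in a Matrigel invasion chamber. The bottom chamber held CXCL12 (200 ng/mL). MDA-MB-231 cells were treated with compound at 100 nM, placed in the top chamber, and incubated 22 h in a humidified incubator. Non-invading cells were swabbed off; cells in the bottom chamber were H&E-stained, fixed in methanol and counted. Results given as % inhibition of invasion versus negative control.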

Series [3] relates to Mus musculus. As to the kind of experiment: Antiinflammatory activity in C57BL/6J mouse assessed as inhibition of carrageenan-induced paw edema at 10 mg/kg, ip daily dosed 30 mins after carrageenan challenge and measured after 74 hrs carrageenan challenge and 2 hrs post last dose by caliper method relative to control. It counts as functional. A general note: Carrageenan injected into the paw causes an acute inflammation.

Series [4] in a line: Toxicity in C57BL/6J mouse at 10 mg/kg, ip. The format is organism-based. To be noted: in vivo.

Chain of C-X-C chemokine receptor type 4 (Homo sapiens) (P61073 whole entry): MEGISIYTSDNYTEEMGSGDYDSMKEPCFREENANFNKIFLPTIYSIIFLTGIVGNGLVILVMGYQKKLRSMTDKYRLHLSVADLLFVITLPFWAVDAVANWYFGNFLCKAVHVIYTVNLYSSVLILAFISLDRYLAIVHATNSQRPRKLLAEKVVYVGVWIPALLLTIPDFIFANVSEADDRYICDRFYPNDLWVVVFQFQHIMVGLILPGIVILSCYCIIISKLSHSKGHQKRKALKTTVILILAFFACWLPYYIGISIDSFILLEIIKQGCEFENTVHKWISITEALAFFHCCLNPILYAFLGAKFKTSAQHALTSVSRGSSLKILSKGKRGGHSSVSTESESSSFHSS

Regarding `CCc1ccc(NCc2ccc(CNc3ccc(CC)cc3)o2)cc1`, the EC in series [1] is over 1000 nM.
In turn, `Cc1cccc(NCc2ccc(CNc3cccc(C)c3)s2)c1` came in with an EC in series [1] of over 1000 nM.
For the compound `Clc1cccc(NCc2cscc2CNc2cccc(Cl)c2)c1`, the EC in series [1] was over 1000 nM.
The same measure, in the same setting: as for `c1cc(CN2CCOCC2)oc1CN1CCOCC1`, the figure is 1000 nM.
Turning to `CN1CCN(Cc2ccc(CN3CCN(C)CC3)s2)CC1`, the EC in series [1] came to 100 nM. For the same compound, the inhibition in series [2] was 86%.
In the case of `c1ccc(NCc2ccc(CNc3ccccn3)cc2)nc1`, the inhibition in vivo at 10 mg/kg in series [3] came to 40%. In addition, the Activity entry in series [4] is on record as “Non-Toxic”.
As to `Fc1ccc(NCc2cscc2CNc2ccc(F)cc2)cc1`, in series [1], the EC is over 1000 nM.
`FC(F)(F)c1ccc(NCc2ccc(CNc3ccc(C(F)(F)F)cc3)o2)cc1` showed an EC in series [1] of over 1000 nM.
On to `CSc1ccc(NCc2ccc(CNc3ccc(SC)cc3)s2)cc1`, for which the EC in series [1] amounted to 100 nM. Moreover, the inhibition in series [2] worked out at 88%.
`Fc1cccc(NCc2cscc2CNc2cccc(F)c2)c1`: the EC in series [1] is over 1000 nM.
On the same count and under the same terms, as for `FC(F)(F)c1ccccc1NCc1ccc(CNc2ccccc2C(F)(F)F)s1`, the figure is over 1000 nM.
With `Cc1ccc(NCc2ccc(CNc3ccc(C)cc3)o2)cc1`, the EC in series [1] was 100 nM. Also, the inhibition in vivo at 10 mg/kg in series [3] came out at 15%. Moreover, the inhibition in series [2] is 75%. Moreover, the Activity entry in series [4] is listed as “Non-Toxic”.
The compound `FC(F)(F)c1ccc(NCc2ccc(CNc3ccc(C(F)(F)F)cc3)s2)cc1` displayed an EC in series [1] of over 1000 nM.
With `Cc1ccc(NCc2cscc2CNc2ccc(C)cc2)cc1`, the EC in series [1] was over 1000 nM.
Take `CN1CCN(Cc2ccc(CN3CCN(C)CC3)o2)CC1`: in series [1], the EC turned out to be 10 nM. Moreover, in series [2], the inhibition is 82%. Moreover, the Activity result in series [4] is “Non-Toxic”.
For `Clc1ccc(NCc2ccc(CNc3ccc(Cl)cc3)o2)cc1`, the EC in series [1] amounted to 10 nM. In addition, the inhibition in vivo at 10 mg/kg in series [3] was found to be 17%. In addition, in series [2], the inhibition was found to be 48%. The Activity entry in series [4] was “Non-Toxic”.
Turning to `COc1ccc(NCc2ccc(CNc3ccc(OC)cc3)s2)cc1`, the EC in series [1] worked out at 10 nM. Further, in series [2], the inhibition was determined as 84%. Besides, in series [4], the Activity result is given as “Non-Toxic”.
`Cc1ccccc1NCc1ccc(CNc2ccccc2C)o1` gave an EC in series [1] of over 1000 nM.
For the compound `FC(F)(F)c1ccccc1NCc1ccc(CNc2ccccc2C(F)(F)F)o1`, in series [1], the EC turned out to be 100 nM. Moreover, the inhibition in series [2] was found to be 24%.
The compound `COc1ccc(NCc2ccc(CNc3ccc(OC)cc3)o2)cc1` showed an EC in series [1] of over 1000 nM.
In series [1], `c1ccc(NCc2cscc2CNc2ccccc2)cc1` came in with an EC of 10 nM. Also, the inhibition in series [2] came out at 72%. The Activity result in series [4] is “Non-Toxic”.
In series [1], `CCc1ccc(NCc2ccc(CNc3ccc(CC)cc3)s2)cc1` had an EC of over 1000 nM.
`CCc1ccc(NCc2cscc2CNc2ccc(CC)cc2)cc1` returned an EC in series [1] of over 1000 nM.
For the compound `c1cc(CN2CCOCC2)sc1CN1CCOCC1`, the EC in series [1] was over 1000 nM.
For `Fc1ccccc1NCc1ccc(CNc2ccccc2F)s1`, the EC in series [1] was determined as 1000 nM.
`Cc1ccccc1NCc1ccc(CNc2ccccc2C)s1` had an EC in series [1] of 10 nM. Further, the inhibition in series [2] turned out to be 61%. In series [4], the Activity result was “Non-Toxic”.
For the compound `Fc1ccc(NCc2ccc(CNc3ccc(F)cc3)o2)cc1`, in series [1], the EC is 100 nM. In addition, the inhibition in vivo at 10 mg/kg in series [3] is 31%. The inhibition in series [2] was determined as 53%. For the same compound, in series [4], the Activity entry was “Non-Toxic”.
Regarding `CSc1ccc(NCc2ccc(CNc3ccc(SC)cc3)o2)cc1`, the EC in series [1] was over 1000 nM.
In turn, `CCc1ccccc1NCc1ccc(CNc2ccccc2CC)s1` displayed an EC in series [1] of 1000 nM.
For `c1cc(CN2CCSCC2)oc1CN1CCSCC1`, the EC in series [1] was found to be 10 nM. Moreover, the inhibition in series [2] turned out to be 79%.
In series [1], `c1ccc(NCc2ccc(CNc3ccccc3)s2)cc1` registered an EC of 1 nM. The inhibition in vivo at 10 mg/kg in series [3] came to 30%. For the same compound, the inhibition in series [2] was found to be 68%. Also, the Activity entry in series [4] was “Non-Toxic”.
Turning to `FC(F)(F)c1cccc(NCc2ccc(CNc3cccc(C(F)(F)F)c3)o2)c1`, the EC in series [1] is over 1000 nM.
On to `c1cc(CN2CCSCC2)sc1CN1CCSCC1`, for which, in series [1], the EC worked out at 1 nM. For the same compound, in series [2], the inhibition is 88%. In addition, the Activity entry in series [4] is on record as “Non-Toxic”.
On to `CCc1cccc(NCc2ccc(CNc3cccc(CC)c3)s2)c1`, for which the EC in series [1] was over 1000 nM.
Turning to `FC(F)(F)c1ccc(NCc2cscc2CNc2ccc(C(F)(F)F)cc2)cc1`, the EC in series [1] was over 1000 nM.
`Cc1ccc(NCc2ccc(CNc3ccc(C)cc3)s2)cc1`: in series [1], the EC was 100 nM. In series [2], the inhibition came to 49%. Moreover, the Activity entry in series [4] was “Non-Toxic”.
`Clc1cccc(NCc2ccc(CNc3cccc(Cl)c3)s2)c1` returned an EC in series [1] of 100 nM. The inhibition in series [2] stood at 51%. In addition, the Activity result in series [4] was “Non-Toxic”.
The compound `COc1ccccc1NCc1ccc(CNc2ccccc2OC)o1` came in with an EC in series [1] of 100 nM. The inhibition in series [2] was 5%.
For the compound `CCc1cccc(NCc2ccc(CNc3cccc(CC)c3)o2)c1`, the EC in series [1] was over 1000 nM.
In series [1], `Fc1cccc(NCc2ccc(CNc3cccc(F)c3)s2)c1` displayed an EC of over 1000 nM.
As for `c1ccc(NCc2ccc(CNc3ccccc3)o2)cc1`, the EC in series [1] is over 1000 nM.
With `Cc1cccc(NCc2cscc2CNc2cccc(C)c2)c1`, in series [1], the EC was over 1000 nM.
`Clc1ccccc1NCc1ccc(CNc2ccccc2Cl)o1`: the EC in series [1] is over 1000 nM.
As to `Clc1ccccc1NCc1ccc(CNc2ccccc2Cl)s1`, in series [1], the EC turned out to be 10 nM. Moreover, in series [3], the inhibition in vivo at 10 mg/kg is over 5%. Further, the inhibition in series [2] was 93%. For the same compound, the Activity entry in series [4] is reported as “Non-Toxic”.
In series [1], `Clc1cccc(NCc2ccc(CNc3cccc(Cl)c3)o2)c1` returned an EC of over 1000 nM.
Regarding `Clc1ccc(NCc2cscc2CNc2ccc(Cl)cc2)cc1`, the EC in series [1] was over 1000 nM.
Take `CCc1ccccc1NCc1ccc(CNc2ccccc2CC)o1`: in series [1], the EC came out at 1000 nM.
The compound `Clc1ccc(NCc2ccc(CNc3ccc(Cl)cc3)s2)cc1` came in with an EC in series [1] of 1 nM. Besides, the inhibition in series [2] was 22%.
Regarding `Cc1cccc(NCc2ccc(CNc3cccc(C)c3)o2)c1`, the EC in series [1] was over 1000 nM.
In series [1], `FC(F)(F)c1cccc(NCc2ccc(CNc3cccc(C(F)(F)F)c3)s2)c1` showed an EC of 100 nM. For the same compound, in series [2], the inhibition was found to be 77%. Also, in series [4], the Activity result is listed as “Non-Toxic”.
Compound `FC(F)(F)c1cccc(NCc2cscc2CNc2cccc(C(F)(F)F)c2)c1` returned an EC in series [1] of over 1000 nM.
Take `COc1ccccc1NCc1ccc(CNc2ccccc2OC)s1`: the EC in series [1] is 10 nM. Besides, the inhibition in series [2] was found to be 52%. Also, the Activity result in series [4] is on record as “Non-Toxic”.
Consider `Fc1ccc(NCc2ccc(CNc3ccc(F)cc3)s2)cc1`, for which the EC in series [1] was over 1000 nM.
Compound `Fc1ccccc1NCc1ccc(CNc2ccccc2F)o1` displayed an EC in series [1] of 10 nM. Besides, the inhibition in series [2] was found to be 71%. The Activity result in series [4] was “Non-Toxic”.
Regarding `COc1cccc(NCc2ccc(CNc3cccc(OC)c3)s2)c1`, the EC in series [1] is 1000 nM.
`Fc1cccc(NCc2ccc(CNc3cccc(F)c3)o2)c1` yielded an EC in series [1] of over 1000 nM.
On to `COc1cccc(NCc2ccc(CNc3cccc(OC)c3)o2)c1`, for which, in series [1], the EC is over 1000 nM.

Values taken from ChEMBL document CHEMBL4359865, “Synthesis and evaluation of 2,5-furan, 2,5-thiophene and 3,4-thiophene-based derivatives as CXCR4 inhibitors” (Eur J Med Chem, 2019).
